Active and inactive are the calls of the source. The rule behind the calls is not given here.
Key:
Hepacivirus hominis [1] = experiment: Inhibition of HCV NS3/4A helicase assessed as blockade of ssRNA formation form dsRNA at 100 uM by PAGE
Hepacivirus hominis [2] = experiment: Inhibition of HCV NS3/4A helicase assessed as blockade of dsRNA binding to enzyme by gel mobility shift assay
Method in brief: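 Gel mobility shift. NS3/4A (0.45 µg) preincubated with 100 µM compound in helicase buffer without ATP for 5 min at 37 °C. Then 0.66 pmol isotope-labeled partial dsRNA added for 15 min more. Complexes resolved on 4% polyacrylamide containing 5% glycerol and visualized by autoradiography.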

[3] = Inhibition of ATPase activity of HCV NS3/4A helicase by autoradiography; set-up: species or system Hepacivirus hominis
Method in brief: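 ATP hydrolysis measured in 20 mM HEPES-KOH pH 7.0, 1.5 mM MgCl2, 2 mM DTT and 0.1 µg/mL poly-U, with [α-32P]ATP spanning 0.067-20 µM ATP. Reaction started by adding His-tagged NS3/4A (0.45 µg) and stopped with EDTA after 5 min. Products separated by PEI-cellulose TLC in 0.375 M K2PO4 pH 3.5 and quantified by autoradiography.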

[4] = Inhibition of HCV NS3/4A helicase by FRET assay; set-up: species or system Hepacivirus hominis
Method in brief: (§1)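 His-tagged NS3/4A (0.9 µg) preincubated with compound on ice for 15 min. Fluorescence (ex 485/em 518 nm) followed continuously and end-point minus start normalized to DMSO. Screened at 100 µM final.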

Hepatitis C virus [5] = experiment: Antiviral activity against HCV1b infected in human Ava5/Huh7 cells by replicon-cell assay; assay type: functional, organism-based, Hepacivirus hominis; settings: genotype 1b
[6] = Cytotoxicity against human HuH7 cells; assay type: cell-based, Huh-7
Hepacivirus hominis [7] = experiment: Inhibition of HCV NS3/4A helicase at 100 uM by FRET assay; method in brief: as §1
[8] = Ratio of CC50 for human HuH7 cells to EC50 for HCV1b; set-up: species or system Huh-7
[9] = Cytotoxicity against human Ava5/Huh7 cells assessed as reduction in cell growth at 5 uM after 5 days in presence of polypeptide synthesis blocker G418; assay type: cell-based; set-up: scale not given: the % may be the effect or the level left; settings: ava5/huh7, 120 h
[10] = Cytotoxicity against human Ava5/Huh7 cells assessed as reduction in cell growth at 5 uM after 5 days in absence of polypeptide synthesis blocker G418; assay type: cell-based; set-up: scale not given: the % may be the effect or the level left; settings: ava5/huh7, 120 h
Hepatitis C virus [11] = experiment: Antiviral activity against HCV1b infected in human Ava5/Huh7 cells assessed as decrease in viral RNA level at 5 to 10 uM after 2 days by RT-PCR relative to control; assay type: functional, Hepacivirus hominis, genotype 1b; set-up: scale not given: the % may be the effect or the level left
Method in brief: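 Ava.5/Huh-7 replicon cells (genotype 1b) seeded and grown 24 h in G-418-free DMEM, then exposed to 5, 10 or 20 µM compound for 24 or 48 h. Total RNA extracted and 1 µg reverse-transcribed with random decamers. SYBR Green real-time PCR run 40 cycles. HCV signal normalized to GAPDH and expressed relative to untreated replicon cells set at 1.0. Triplicate, averaged.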

Activity (Hepacivirus hominis [1]) | Activity (Hepacivirus hominis [2]) | IC50 [3] | IC50 [4] | EC50 (Hepatitis C virus [5]) | inhibition (Hepacivirus hominis [7]) | SMILES | CC50 [6] | also measured
Active | Dose-dependent effect | 25.1 µM | 29.7 µM | > 50 µM | – | O=C(O)c1cc(Nc2ccc(C(Cl)(c3ccccc3)c3ccc(Nc4ccc(Cl)c(C(=O)O)c4)cc3)cc2)ccc1Cl | > 50 µM | –
Active | Dose-dependent effect | 23.8 µM | 40 µM | > 50 µM | – | O=S(=O)(O)c1ccc(N=C2C=CC(=C(c3ccc(Nc4cccc(S(=O)(=O)O)c4)cc3)c3ccc(Nc4cccc(S(=O)(=O)O)c4)cc3)C=C2)cc1 | > 50 µM | –
– | – | – | – | – | 30% | Nc1ccc(C(c2ccc(N)cc2)c2ccc(N)cc2)cc1 | – | –
– | – | – | – | – | 15% | COc1ccc(C(C)(C)c2ccc(C(C)(c3ccc(OC)cc3)c3ccc(OC)cc3)cc2)cc1 | – | –
– | – | – | – | – | 46% | COc1ccc(-c2cc(-c3ccc(N(C)C)cc3)nc(NS(=O)(=O)c3ccc(N)cc3)n2)cc1 | – | –
inactive | Dose-dependent effect | > 100 µM | 12.6 µM | 0.69 µM | – | Cc1cc([C@@](O)(c2ccc(Nc3ccccc3)cc2)c2ccc(Nc3ccc(S(=O)(=O)[O-])cc3)cc2)ccc1N.[Na+] | 0.96 µM | Ratio CC50/EC50 [8]: 1.39
– | – | – | – | – | 0% | CC(c1ccccc1)(c1ccc(Oc2ccc([N+](=O)[O-])cc2)cc1)c1ccc(Oc2ccc([N+](=O)[O-])cc2)cc1 | – | –
– | – | – | 10.1 µM | 2.72 µM | – | CC(C)(c1ccc(C(C)(c2ccc(O)c(Br)c2)c2ccc(O)c(Br)c2)cc1)c1ccc(O)c(Br)c1 | 10.5 µM | Activity [9]: 50%; Ratio CC50/EC50 [8]: 3.86; Activity [10]: 20%; Activity (Hepatitis C virus [11]): 40%

SMILES | Activity (Hepacivirus hominis [1]) | Activity (Hepacivirus hominis [2]) | IC50 [3] | IC50 [4] | EC50 (Hepatitis C virus [5]) | inhibition (Hepacivirus hominis [7]) | CC50 [6] | also measured
CC(C)(c1ccc(O)cc1)c1ccc(C(C)(C)c2ccc(O)cc2)cc1 | – | – | – | 60.7 µM | – | – | – | –
CC(c1ccc(O)cc1)(c1ccc(O)cc1)c1ccc(O)cc1 | – | – | – | – | – | 39% | – | –
CC(c1ccccc1)(c1ccc(O)cc1)c1ccc(O)cc1 | – | – | – | – | – | 43% | – | –
CC(C)(c1ccc(O)cc1)c1ccc(C(C)(c2ccc(O)cc2)c2ccc(O)cc2)cc1 | Active | Dose-dependent effect | 25.9 µM | 13.9 µM | 8.37 µM | – | 12.7 µM | Ratio CC50/EC50 [8]: 1.51
